Assay results as given in paper PMC6424611 (Journal of molecular biology, 2019).
Where no end group is shown, it is not given here. [ ]: non-standard residue; d: D form. The star is where a group is joined. Biotin = O=C1N[C@H]2[C@H](CS[C@H]2CCCCC(=O)*)N1; TTDS = NCCCOCCOCCOCCCNC(=O)CCC(=O)*; pS = N[C@@H](COP(=O)(O)O)C(=O)O

How the values were obtained:
[1] = tested on: ARHGEF11 PDZ; assay: holdup assay; assay type: binding, human; details: ~4 μM PDZ
How it was run: (§1)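 Automated holdup against N-terminally biotinylated (TTDS linker) RSK1 725–735 peptides, unphosphorylated and phosphorylated, in triplicate. PDZome v2 clones were codon-optimized and expressed in E. coli, with soluble lysate adjusted to ~4 μM. BI is the PDZ fraction depleted from the fluid phase.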

[2] = biological target: T1, ARHGEF12 PDZ (Homo sapiens, UniProt Q9NZN5); assay: holdup assay; assay type: binding; details: ~4 μM PDZ
T1 sequence (Q9NZN5 72-151 limits assumed): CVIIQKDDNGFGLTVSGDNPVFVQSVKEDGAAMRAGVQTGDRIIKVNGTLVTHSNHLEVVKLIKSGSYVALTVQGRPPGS
How it was run: as §1

[3] = tested on: SHROOM2 PDZ; assay: holdup assay; assay type: binding, human; details: ~4 μM PDZ
How it was run: as §1

[4] = tested on: GORASP1 PDZ; assay: holdup assay; assay type: binding, human; details: ~4 μM PDZ
How it was run: as §1

[5] = biological target: T2, SNTA1 PDZ (Homo sapiens, UniProt Q13424); assay: holdup assay; assay type: binding; details: ~4 μM PDZ
T2 sequence (Q13424 87-170 limits assumed): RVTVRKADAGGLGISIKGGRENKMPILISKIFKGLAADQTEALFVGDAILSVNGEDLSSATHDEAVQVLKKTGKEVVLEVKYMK
How it was run: as §1

[6] = biological target: T3, SNTB1 PDZ (Homo sapiens, UniProt Q13884); assay: holdup assay; assay type: binding; details: ~4 μM PDZ
T3 sequence (Q13884 112-195 limits assumed): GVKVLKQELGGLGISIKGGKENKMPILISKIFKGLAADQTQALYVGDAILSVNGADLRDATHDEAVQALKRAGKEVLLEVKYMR
How it was run: as §1

[7] = tested on: GRASP PDZ; assay: holdup assay; assay type: binding, human; details: ~4 μM PDZ
How it was run: as §1

[8] = tested on: DLG4-2 PDZ; assay: holdup assay; assay type: binding, human; details: fraction of PDZ depleted; ~4 μM PDZ; biotinylated RSK1_725–735; triplicates
[9] = biological target: T4, SNTG2 PDZ (Homo sapiens, UniProt Q9NY99); assay: holdup assay; assay type: binding; details: fraction of PDZ depleted; ~4 μM PDZ; biotinylated RSK1_725–735; triplicates
T4 sequence (Q9NY99 73-156 limits assumed): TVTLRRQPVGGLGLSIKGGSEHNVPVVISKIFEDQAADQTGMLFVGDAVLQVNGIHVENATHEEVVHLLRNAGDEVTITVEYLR
How it was run: as §1

[10] = tested on: GRID2IP-1 PDZ; assay: holdup assay; assay type: binding, human; details: ~4 μM PDZ
How it was run: as §1

[11] = biological target: HTRA1 PDZ (Homo sapiens, UniProt Q92743); assay: holdup assay; assay type: binding; details: ~4 μM PDZ
How it was run: as §1

[12] = tested on: MAGI3-2 PDZ; assay: holdup assay; assay type: binding, human; details: fraction of PDZ depleted; ~4 μM PDZ; biotinylated RSK1_725–735; triplicates
How it was run: (§2)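 Automated holdup in triplicate measured biotinylated (N-terminal TTDS linker) RSK1 725–735 peptides, unphosphorylated or phosphorylated, against E. coli-expressed PDZome v2 domains. Soluble lysate was adjusted to ~4 μM, giving 255 domains for the unphosphorylated and 252 for the phosphorylated peptide. Binding intensity (BI) is the fraction of PDZ depleted from the fluid phase. BI 0.2 was the high-confidence threshold.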

[13] = tested on: human PDZ domains (PDZome); assay: holdup assay, PDZome-binding profile
How it was run: as §2

[14] = tested on: SCRIB-3 PDZ; assay: holdup assay, updated analysis; assay type: binding, human; details: weak partner; automated computational protocol
How it was run: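 The same triplicate holdup datasets (biotinylated RSK1 725–735, unphosphorylated and phosphorylated, vs ~4 μM PDZome lysates) were re-analysed with an updated automated computational protocol. This gave alternative BI values, reported as supplemental values alongside the conventional analysis.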

[15] = biological target: MAGI1-2 PDZ (Homo sapiens, UniProt Q96QZ7); assay: holdup assay; assay type: binding
How it was run: as §1

[16] = tested on: LNX1 −3 PDZ; assay: holdup assay; assay type: binding, human; details: ~4 μM PDZ
How it was run: as §1

[17] = tested on: LAP2 PDZ; assay: holdup assay; assay type: binding, human; details: fraction of PDZ depleted; ~4 μM PDZ; biotinylated RSK1_725–735; triplicates
How it was run: as §1

[18] = biological target: T5, PDZRN3-1 PDZ (Homo sapiens, UniProt Q9UPQ7); assay: holdup assay; assay type: binding; details: ~4 μM PDZ
T5 sequence (Q9UPQ7 249-339 limits assumed): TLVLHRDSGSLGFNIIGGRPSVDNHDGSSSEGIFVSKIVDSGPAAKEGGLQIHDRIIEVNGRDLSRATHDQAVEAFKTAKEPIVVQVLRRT
How it was run: as §1

[19] = tested on: PTPN3 PDZ; assay: holdup assay; assay type: binding, human; details: ~4 μM PDZ
How it was run: as §1

[20] = tested on: GORASP2 PDZ; assay: holdup assay; assay type: binding, human; details: ~4 μM PDZ
How it was run: as §1

[21] = biological target: T6, MAST2 PDZ (Homo sapiens, UniProt Q6P0Q8); assay: holdup assay; assay type: binding; details: ~4 μM PDZ
T6 sequence (Q6P0Q8 1104-1192 limits assumed): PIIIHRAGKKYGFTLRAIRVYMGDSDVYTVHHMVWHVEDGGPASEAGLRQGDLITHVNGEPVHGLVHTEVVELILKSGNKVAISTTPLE
How it was run: as §1

[22] = tested on: NHERF2-2 PDZ; assay: holdup assay; assay type: binding, human; details: ~4 μM PDZ
How it was run: as §1

[23] = biological target: GOPC PDZ (Homo sapiens, UniProt Q9HD26); assay: holdup assay; assay type: binding; details: fraction of PDZ depleted; ~4 μM PDZ; biotinylated RSK1_725–735; triplicates
[24] = biological target: T7, NHERF3-1 PDZ (Homo sapiens, UniProt Q5T2W1); assay: holdup assay; assay type: binding; details: ~4 μM PDZ
T7 sequence (Q5T2W1 9-90 limits assumed): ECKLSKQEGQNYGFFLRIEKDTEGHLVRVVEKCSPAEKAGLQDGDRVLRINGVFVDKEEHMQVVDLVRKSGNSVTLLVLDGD
How it was run: as §1

[25] = biological target: GRID2IP-2 PDZ (Homo sapiens, UniProt A4D2P6); assay: holdup assay; assay type: binding; details: fraction of PDZ depleted; ~4 μM PDZ; biotinylated RSK1_725–735; triplicates
How it was run: as §2

[26] = biological target: T8, PARD3B-1 PDZ (Homo sapiens, UniProt Q8TEW8); assay: holdup assay; assay type: binding; details: fraction of PDZ depleted; ~4 μM PDZ; biotinylated RSK1_725–735; triplicates
T8 sequence (Q8TEW8 201-289 limits assumed): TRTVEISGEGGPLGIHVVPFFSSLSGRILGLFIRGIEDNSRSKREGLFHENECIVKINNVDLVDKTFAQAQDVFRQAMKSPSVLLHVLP
How it was run: as §2

[27] = fraction of PDZ depleted, biotinylated RSK1_725–735, triplicates
[28] = read-out: KD, estimated, from BI, estimated 17 μM peptide
[29] = BI threshold 0.2, compared to the unphosphorylated peptide

Sequence of MAGI1-2 PDZ (Q96QZ7 472-554 limits assumed): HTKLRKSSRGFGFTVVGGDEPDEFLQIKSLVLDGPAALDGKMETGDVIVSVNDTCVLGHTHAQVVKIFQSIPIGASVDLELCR
Sequence of HTRA1 PDZ (Q92743 365-467 limits assumed): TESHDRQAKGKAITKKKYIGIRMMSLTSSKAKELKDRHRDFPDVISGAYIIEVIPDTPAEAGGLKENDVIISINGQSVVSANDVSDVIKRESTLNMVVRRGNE
Sequence of GRID2IP-2 PDZ (A4D2P6 279-356 limits assumed): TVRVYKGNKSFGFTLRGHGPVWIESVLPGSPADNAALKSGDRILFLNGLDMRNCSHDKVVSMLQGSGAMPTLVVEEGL

For “phosphorylated RSK1 peptide: RSK1 C-terminal PBM peptide phosphorylated at position −3; same constructs as the unphosphorylated ({Biotin-TTDS}-RRVRKLP[pS]TTL)”, the “binding intensity (BI)” value [1, 27] was 0.01 ± 0.02, the Kd [1, 28] was > 100 µM and the “binding intensity (BI)” value [2, 27] was 0.05 ± 0.05. The Kd [2, 28] was > 100 µM, the “binding intensity (BI)” value [3, 27] was 0.21 ± 0.01 and the Kd [3, 28] was 60.8 µM. The “binding intensity (BI)” value [4, 27] was 0.23 ± 0.03, the Kd [4, 28] was 53.8 µM and the “binding intensity (BI)” value [5, 27] was 0.53 ± 0.01. For the same substance, the Kd [5, 28] was 13.2 µM, the “binding intensity (BI)” value [6, 27] was 0.45 ± 0.08 and the Kd [6, 28] was 18.6 µM. The “binding intensity (BI)” value [7, 27] was 0.04 ± 0.01, the Kd [7, 28] was > 100 µM and the “binding intensity (BI)” value [8] was 0.25 ± 0.02. The “binding intensity (BI)” value [9] was 0.52 ± 0.05, the “binding intensity (BI)” value [10, 27] was 0.24 ± 0.01 and the Kd [10, 28] was 50.8 µM. For the same substance, the “binding intensity (BI)” value [11, 27] was 0.36 ± 0.01, the Kd [11, 28] was 27.7 µM and the “binding intensity (BI)” value [12] was 0.28 ± 0.06. For the same substance, the “number of detectable binders lost” value [13, 29] was 12, the “number of new binders gained” value [13, 29] was 10 and the “average BI” value ([13]; PDZome profile) was 0.33. For the same substance, the “maximal BI” value ([13]; PDZome profile) was 0.54, the “interaction partner by updated analysis” value [14] was “new partners” and the “binding intensity (BI)” value ([15]; fraction of PDZ depleted, ~4 μM PDZ, biotinylated RSK1_725–735, triplicates) was 0.15 ± 0.02. For the same substance, the “down regulation of interaction by phosphorylation” value ([15]; holdup, phosphorylated vs unphosphorylated) was “a factor of five”, the Kd ([15]; read-out: KD, estimated, from BI, estimated 17 μM peptide, ~4 μM PDZ) was 92.9 µM and the “binding intensity (BI)” value [16, 27] was 0.24 ± 0.07. For the same substance, the Kd [16, 28] was 50.8 µM, the “binding intensity (BI)” value [17] was 0.28 ± 0.01 and the “binding intensity (BI)” value [18, 27] was 0.45 ± 0.01. The Kd [18, 28] was 18.6 µM, the “binding intensity (BI)” value [19, 27] was 0.21 ± 0.02 and the Kd [19, 28] was 60.8 µM. For the same substance, the “binding intensity (BI)” value [20, 27] was 0.19 ± 0.01, the Kd [20, 28] was 69.2 µM and the “binding intensity (BI)” value [21, 27] was 0.23 ± 0.03. The Kd [21, 28] was 53.8 µM, the “binding intensity (BI)” value [22, 27] was 0.07 ± 0.05 and the Kd [22, 28] was > 100 µM. The “binding intensity (BI)” value [23] was 0.25 ± 0.10, the “binding intensity (BI)” value [24, 27] was 0.03 ± 0.01 and the Kd [24, 28] was > 100 µM. For the same substance, the “binding intensity (BI)” value [25] was 0.00 ± 0.01 and the “binding intensity (BI)” value [26] was 0.31 ± 0.02.
